The target in series [1] is T1, Protein cereblon/Androgen receptor (Homo sapiens, UniProt P10275+Q96SW2). The series can be described thus: Protac activity at CRBN/AR in human LNCaP cells assessed as AR degradation at 0.1 uM by western blotting analysis relative to control. In kind it is cell-based. An outline of the steps:
(§1)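 LNCaP (IMDM) or 22RV1 (RPMI 1640) cells with 10% FBS at 37 °C, 5% CO2, treated with DMSO vehicle as control. Cells lysed in RIPA buffer (50 mM Tris-HCl pH 7.5, 150 mM NaCl, 1% Triton X-100, 0.1% SDS, 0.5% deoxycholate, protease inhibitors). Protein quantified by Bradford assay. Immunoblotted for AR with tubulin as loading control, HRP chemiluminescence detection.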
Background: Immunoblotting shows a protein as a band on a membrane.

In series [2] the target is T1, Protein cereblon/Androgen receptor. As to the kind of experiment: Protac activity at CRBN/AR in human LNCaP cells assessed as AR degradation at 1 uM by Western blotting analysis relative to control. In kind it is cell-based. The procedure, abridged: as §1
For series [3] the target is unchanged. As to the kind of experiment: Protac activity at CRBN/AR in human LNCaP cells assessed as AR degradation at 10 uM by Western blotting analysis relative to control. It counts as cell-based. The procedure, abridged: as §1
A further series has as its system LNCaP. As to the kind of experiment: Antiproliferative activity against human LNCaP cells assessed as reduction in cell viability after 6 days by CellTiter-Glo assay. In kind it is functional. Particulars: 144 h, time 6 day. An outline of the steps:
(§2)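 LNCaP seeded at 1.5 × 10³ and VCaP at 4 × 10³ cells per well in 96-well plates. Cells grown in IMDM with 10% FBS and antibiotic-antimycotic at 37 °C, 5% CO2, with DMSO as vehicle. IC50 from nonlinear regression of log(inhibitor) versus response.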
(In ATP-based viability assays light output follows the ATP content of the culture.)

For the next series, the system named is VCaP. As to the kind of experiment: Antiproliferative activity against human VCaP cells assessed as reduction in cell viability after 6 days by CellTiter-Glo assay. It counts as functional. Particulars: 144 h, time 6 day. The procedure, abridged: as §2
Series [4] is described as follows: Metabolic stability in mouse liver microsomes assessed as compound remaining at 1 uM after 30 mins in presence of NADPH-regenerating system. As to conditions: read-out: Stabilty. In kind it is ADME, Microsome. The procedure, abridged: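 Mouse liver microsomes at 0.5 mg protein/mL in 100 mM PBS, pH 7.4. Reaction started with NADPH-regenerating solution (1.3 mM NADP+, 3.3 mM glucose-6-phosphate, 0.4 U/mL G6PDH, 3.3 mM MgCl2). Incubated 30 min at 37 °C, stopped with ice-cold acetonitrile, centrifuged. Percent remaining reported as mean ± SD, n = 3.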

Each structure is given as a SMILES string.

The values that follow come from ChEMBL document CHEMBL4706590, “Design and characterization of cereblon-mediated androgen receptor proteolysis-targeting chimeras” (Eur J Med Chem, 2020).

For orientation: CC50 means the concentration that lowers cell viability or growth by half.

T1 sequence (P10275 whole entry, looked up): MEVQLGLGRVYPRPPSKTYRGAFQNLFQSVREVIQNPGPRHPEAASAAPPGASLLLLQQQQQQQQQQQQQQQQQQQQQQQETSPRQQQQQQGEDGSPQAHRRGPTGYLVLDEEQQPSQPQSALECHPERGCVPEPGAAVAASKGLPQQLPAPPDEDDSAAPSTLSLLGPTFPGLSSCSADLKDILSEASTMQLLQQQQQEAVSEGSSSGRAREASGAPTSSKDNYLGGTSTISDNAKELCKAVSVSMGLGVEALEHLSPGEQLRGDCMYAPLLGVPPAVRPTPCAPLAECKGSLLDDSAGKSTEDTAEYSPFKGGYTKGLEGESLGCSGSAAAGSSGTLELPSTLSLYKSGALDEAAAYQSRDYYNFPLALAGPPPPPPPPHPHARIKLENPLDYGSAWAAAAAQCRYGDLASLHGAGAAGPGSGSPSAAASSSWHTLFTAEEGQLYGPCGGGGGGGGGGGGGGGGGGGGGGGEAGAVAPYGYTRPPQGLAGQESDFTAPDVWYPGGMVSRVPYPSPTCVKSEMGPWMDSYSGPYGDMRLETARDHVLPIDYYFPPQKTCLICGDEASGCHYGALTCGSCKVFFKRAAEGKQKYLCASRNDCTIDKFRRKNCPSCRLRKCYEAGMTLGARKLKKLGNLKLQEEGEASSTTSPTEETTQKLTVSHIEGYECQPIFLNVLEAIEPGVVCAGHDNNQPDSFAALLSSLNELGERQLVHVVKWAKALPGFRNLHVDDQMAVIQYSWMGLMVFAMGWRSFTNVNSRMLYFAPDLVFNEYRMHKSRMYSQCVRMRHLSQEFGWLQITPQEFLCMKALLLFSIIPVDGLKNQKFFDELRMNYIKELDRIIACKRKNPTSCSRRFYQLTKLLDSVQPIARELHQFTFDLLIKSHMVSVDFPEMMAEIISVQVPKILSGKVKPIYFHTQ
T1 sequence (Q96SW2 whole entry, looked up): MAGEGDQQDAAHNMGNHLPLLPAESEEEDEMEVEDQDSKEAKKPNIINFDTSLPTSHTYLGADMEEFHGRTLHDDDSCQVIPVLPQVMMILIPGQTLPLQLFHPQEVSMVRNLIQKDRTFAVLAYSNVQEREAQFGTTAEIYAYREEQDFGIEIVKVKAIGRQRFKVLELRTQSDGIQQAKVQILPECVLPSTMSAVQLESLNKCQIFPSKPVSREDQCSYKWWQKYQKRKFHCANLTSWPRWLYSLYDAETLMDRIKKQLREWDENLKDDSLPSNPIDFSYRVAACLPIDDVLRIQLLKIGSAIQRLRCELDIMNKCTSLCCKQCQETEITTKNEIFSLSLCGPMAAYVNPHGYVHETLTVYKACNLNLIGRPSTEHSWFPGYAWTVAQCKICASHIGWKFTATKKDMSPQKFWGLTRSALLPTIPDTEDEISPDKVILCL

As to `CC1(C)[C@H](NC(=O)c2ccc(N3CCN(CC4CCN(c5ccc6nnn(C7CCC(=O)NC7=O)c(=O)c6c5)CC4)CC3)cc2)C(C)(C)[C@H]1Oc1ccc(C#N)c(Cl)c1` (stereo partly specified), the Activity in series [1] stood at 79%; in series [2], 91%; in series [3], 95%. The CC50 in the series with LNCaP amounted to 259 nM; in the series with VCaP, 81 nM. Also, the remaining at 0.5 h, 1 µM in series [4] worked out at 71.7%.

With `CC1(C)[C@H](NC(=O)c2ccc(N3CCN(CCOC4CCN(C(=O)C5CCN(c6ccc7nnn(C8CCC(=O)NC8=O)c(=O)c7c6)CC5)CC4)CC3)cc2)C(C)(C)[C@H]1Oc1ccc(C#N)c(Cl)c1` (stereo partly specified), the values for the Activity in series [1], in series [2] and in series [3] were 72%, 92% and 98%, respectively. In addition, the figures for the CC50 with LNCaP and in the series with VCaP were 847 nM and 80 nM, respectively. Also, the remaining at 0.5 h, 1 µM in series [4] turned out to be 78.4%.

With `CC1(C)[C@H](NC(=O)c2ccc(N3CCN(C4CC5(CCN(c6ccc7nnn(C8CCC(=O)NC8=O)c(=O)c7c6)CC5)C4)CC3)cc2)C(C)(C)[C@H]1Oc1ccc(C#N)c(Cl)c1` (stereo partly specified), the Activity in series [1] was determined as 15%; in series [2] it was 95%; in series [3], 81%. Moreover, the CC50 turned out to be 214 nM in the series on LNCaP and 113 nM with VCaP.

In the case of `CC1(C)[C@H](NC(=O)c2ccc(N3CCN(CC4CCN(c5ccc6c(=O)n(C7CCC(=O)NC7=O)nnc6c5)CC4)CC3)cc2)C(C)(C)[C@H]1Oc1ccc(C#N)c(Cl)c1` (stereo partly specified), the Activity came out at 28% in series [1], 60% in series [2] and 83% in series [3].

Turning to `CC1(C)[C@H](NC(=O)c2ccc(N3CCN(CCC4CCN(c5ccc6nnn(C7CCC(=O)NC7=O)c(=O)c6c5)CC4)CC3)cc2)C(C)(C)[C@H]1Oc1ccc(C#N)c(Cl)c1` (stereo partly specified), the figures for the Activity in series [1] and in series [2] were 51% and 94%, respectively. Further, the CC50 with LNCaP amounted to 449 nM; in the series with VCaP, 120 nM. Further, the remaining at 0.5 h, 1 µM in series [4] turned out to be 86.7%.

`CC1(C)[C@H](NC(=O)c2ccc(N3CCN(CCC4CCN(C(=O)C5CCN(c6ccc7nnn(C8CCC(=O)NC8=O)c(=O)c7c6)CC5)CC4)CC3)cc2)C(C)(C)[C@H]1Oc1ccc(C#N)c(Cl)c1` (stereo partly specified): the figures for the Activity in series [1], in series [2] and in series [3] were 77%, 93% and 99%, respectively. Further, the CC50 worked out at 316 nM in the series on LNCaP and 52 nM in the series on VCaP. Further, the remaining at 0.5 h, 1 µM in series [4] is 93.7%.

Regarding `CC1(C)[C@H](NC(=O)c2ccc(N3CCN(CC4CCN(C(=O)COc5ccc6nnn(C7CCC(=O)NC7=O)c(=O)c6c5)CC4)CC3)cc2)C(C)(C)[C@H]1Oc1ccc(C#N)c(Cl)c1` (stereo partly specified), the figures for the Activity in series [1], in series [2] and in series [3] were 89%, 40% and 51%, respectively. The CC50 in the series with LNCaP was determined as 804 nM.

For the compound `CC1(C)[C@H](NC(=O)c2ccc(N3CCN(CCC4CCN(C(=O)C5CN(c6ccc7nnn(C8CCC(=O)NC8=O)c(=O)c7c6)C5)CC4)CC3)cc2)C(C)(C)[C@H]1Oc1ccc(C#N)c(Cl)c1` (stereo partly specified), the results for the Activity in series [1], in series [2] and in series [3] were 74%, 84% and 96%, respectively. Besides, the CC50 in the series on LNCaP stood at 538 nM; in the series with VCaP, 37 nM. In series [4], the remaining at 0.5 h, 1 µM is 92.9%.

Take `CC1(C)[C@H](NC(=O)c2ccc(N3CCN(CCC4CCN(c5cccc6nnn(C7CCC(=O)NC7=O)c(=O)c56)CC4)CC3)cc2)C(C)(C)[C@H]1Oc1ccc(C#N)c(Cl)c1` (stereo partly specified): the Activity in series [1] stood at 0%; in series [2], 31%; in series [3] it was 90%. For the same compound, the figures for the CC50 in the series with LNCaP and in the series with VCaP were greater than 10000 nM and 1580 nM, respectively.

As to `CC1(C)[C@H](NC(=O)c2ccc(N3CCN(C4CC5(CCN(c6cccc7nnn(C8CCC(=O)NC8=O)c(=O)c67)CC5)C4)CC3)cc2)C(C)(C)[C@H]1Oc1ccc(C#N)c(Cl)c1` (stereo partly specified), the Activity in series [1] came to 0%; in series [2] it was 26%; in series [3], 71%. In addition, the CC50 with LNCaP was determined as 13400 nM.

Regarding `CC1(C)[C@H](NC(=O)c2ccc(N3CCN(C4CC5(CCN(C(=O)C6CN(c7ccc8nnn(C9CCC(=O)NC9=O)c(=O)c8c7)C6)CC5)C4)CC3)cc2)C(C)(C)[C@H]1Oc1ccc(C#N)c(Cl)c1` (stereo partly specified), the figures for the Activity in series [1], in series [2] and in series [3] were 0%, 79% and 0%, respectively. In addition, the CC50 with LNCaP was determined as 312 nM; in the series with VCaP, 135 nM.

As for `CC1(C)[C@H](NC(=O)c2ccc(N3CCN(CCC4CCN(C(=O)CNc5ccc6nnn(C7CCC(=O)NC7=O)c(=O)c6c5)CC4)CC3)cc2)C(C)(C)[C@H]1Oc1ccc(C#N)c(Cl)c1` (stereo partly specified), the values for the Activity in series [1], in series [2] and in series [3] were 7%, 87% and 83%, respectively. Besides, the CC50 in the series with LNCaP was 1090 nM; in the series with VCaP, 107 nM. In addition, in series [4], the remaining at 0.5 h, 1 µM was determined as 0.56%.

Regarding `CC1(C)[C@H](NC(=O)c2ccc(N3CCN(CCOC4CCN(C(=O)CNc5ccc6nnn(C7CCC(=O)NC7=O)c(=O)c6c5)CC4)CC3)cc2)C(C)(C)[C@H]1Oc1ccc(C#N)c(Cl)c1` (stereo partly specified), the Activity in series [1] came out at 77%; in series [2] it was 95%; in series [3], 88%. The CC50 worked out at 852 nM in the series on LNCaP and 57 nM in the series on VCaP. The remaining at 0.5 h, 1 µM in series [4] was 31.2%.

Take `CC1(C)[C@H](NC(=O)c2ccc(N3CCN(CC4CCN(C(=O)C5CCN(c6ccc7nnn(C8CCC(=O)NC8=O)c(=O)c7c6)CC5)CC4)CC3)cc2)C(C)(C)[C@H]1Oc1ccc(C#N)c(Cl)c1` (stereo partly specified): the Activity is 90% in series [1], 89% in series [2] and 94% in series [3]. The CC50 is 108 nM in the series on LNCaP and 45 nM in the series with VCaP. Besides, the remaining at 0.5 h, 1 µM in series [4] stood at 74.3%.

As for `CC1(C)[C@H](NC(=O)c2ccc(N3CCN(CCC4CCN(C(=O)COc5ccc6nnn(C7CCC(=O)NC7=O)c(=O)c6c5)CC4)CC3)cc2)C(C)(C)[C@H]1Oc1ccc(C#N)c(Cl)c1` (stereo partly specified), the Activity in series [1] was 0%; in series [2], 50%; in series [3], 82%. Besides, the values for the CC50 in the series on LNCaP and in the series on VCaP were 3180 nM and 46 nM, respectively. The remaining at 0.5 h, 1 µM in series [4] was 2.98%.

On to `CC1(C)[C@H](NC(=O)c2ccc(N3CCN(C4CC5(CCN(C(=O)CNc6ccc7nnn(C8CCC(=O)NC8=O)c(=O)c7c6)CC5)C4)CC3)cc2)C(C)(C)[C@H]1Oc1ccc(C#N)c(Cl)c1` (stereo partly specified), for which the Activity in series [1] stood at 61%; in series [2], 77%; in series [3], 39%. Further, the CC50 stood at 208 nM in the series with LNCaP and 54 nM in the series on VCaP. Moreover, the remaining at 0.5 h, 1 µM in series [4] is 85.5%.

`CC1(C)[C@H](NC(=O)c2ccc(N3CCN(C4CC5(CCN(C(=O)COc6ccc7nnn(C8CCC(=O)NC8=O)c(=O)c7c6)CC5)C4)CC3)cc2)C(C)(C)[C@H]1Oc1ccc(C#N)c(Cl)c1` (stereo partly specified): the Activity in series [1] came out at 60%; in series [2], 77%; in series [3] it was 79%. The CC50 was 196 nM in the series on LNCaP and 76 nM in the series with VCaP. In series [4], the remaining at 0.5 h, 1 µM came to 62.8%.

`CC1(C)[C@H](NC(=O)c2ccc(N3CCN(CC4CCN(c5cccc6nnn(C7CCC(=O)NC7=O)c(=O)c56)CC4)CC3)cc2)C(C)(C)[C@H]1Oc1ccc(C#N)c(Cl)c1` (stereo partly specified): the Activity in series [1] was found to be 15%; in series [2], 77%; in series [3] it was 78%. Besides, the CC50 in the series on LNCaP worked out at 613 nM.

Turning to `O=C1CC2(CCCC2)CC(=O)N1CCCCN1CCN(c2ncccn2)CC1` [BUSPIRONE], the remaining at 0.5 h, 1 µM in series [4] was 0.03%.

Turning to `CC1(C)[C@H](NC(=O)c2ccc(N3CCN(CCOC4CCN(C(=O)COc5ccc6nnn(C7CCC(=O)NC7=O)c(=O)c6c5)CC4)CC3)cc2)C(C)(C)[C@H]1Oc1ccc(C#N)c(Cl)c1` (stereo partly specified), the Activity in series [1] is 86%; in series [2] it was 98%; in series [3], 94%. The CC50 with LNCaP was determined as 1300 nM; in the series with VCaP, 141 nM.

On to `CC1(C)[C@H](NC(=O)c2ccc(N3CCN(CC4CCN(C(=O)CNc5ccc6nnn(C7CCC(=O)NC7=O)c(=O)c6c5)CC4)CC3)cc2)C(C)(C)[C@H]1Oc1ccc(C#N)c(Cl)c1` (stereo partly specified), for which the Activity in series [1] stood at 70%; in series [2], 89%; in series [3] it was 35%. The results for the cytotoxic concentration (CC50) in the series with LNCaP and in the series on VCaP were 117 nM and 3820 nM, respectively.
